ChEMBL document CHEMBL1151466 (Antimicrob Agents Chemother, 2008)

How the values were obtained:
[1] = Elimination half life in Paua New Guinean children with uncomplicated malaria at 10 mg/kg daily for 3 days; format: ADME, organism-based; parameters: dose 10 mg/kg; conditions: human, in vivo, read-out: beta t1/2 (converted)
Outline: (§1)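 Children aged 5–10 y with uncomplicated malaria took oral CQ at 10 mg base/kg daily at 0, 24 and 48 h, with single-dose SP given alongside the first dose, without fasting. Heparin plasma was sampled serially to day 42, stored at −80°C, extracted with t-butyl methyl ether, and measured by HPLC-UV at 340 nm. Two-compartment model fitting used 1/y2 weighting.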

Homo sapiens [2] = assay: Tlag in Paua New Guinean children with uncomplicated malaria at 10 mg/kg daily for 3 days; format: ADME, organism-based; parameters: dose 10 mg/kg; conditions: in vivo, 72 h; outline: as §1
[3] = Volume of distribution at steady state with respect to bioavailability in Paua New Guinean children with uncomplicated malaria at 10 mg/kg daily for 3 days; format: ADME, organism-based; conditions: human, in vivo, read-out: Vc/F; outline: as §1
[4] = AUC (0 to 42 days) in Paua New Guinean children with uncomplicated malaria at 10 mg/kg daily for 3 days; format: ADME, organism-based; parameters: time < 1008 hr, dose 10 mg/kg; conditions: human, plasma; outline: as §1
Homo sapiens [5] = assay: AUC (0 to infinity) in Paua New Guinean children with uncomplicated malaria at 10 mg/kg daily for 3 days; format: ADME, organism-based, Plasma; parameters: time infinity, dose 10 mg/kg; conditions: in vivo, 72 h; outline: as §1
[6] = Apparent clearance with respect to bioavailability in human with malaria; format: ADME, organism-based; conditions: in vivo
[7] = Apparent clearance with respect to bioavailability in human; format: ADME, organism-based; conditions: in vivo
[8] = Elimination half life in Paua New Guinean children with uncomplicated malaria; format: ADME, organism-based; conditions: human, in vivo; read-out: beta t1/2 (converted)
[9] = AUC (0 to 42 days) in Paua New Guinean children with uncomplicated malaria; format: ADME, organism-based; parameters: time < 1008 hr; conditions: human, plasma
[10] = AUC (0 to infinity) in Paua New Guinean children with uncomplicated malaria; format: ADME, organism-based; parameters: time infinity; conditions: human, plasma
Plasmodium falciparum [11] = assay: Antiplasmodial activity against chloroquine-sensitive Plasmodium falciparum; format: functional, organism-based
Plasmodium falciparum [12] = assay: Antiplasmodial activity against chloroquine-resistant Plasmodium falciparum; format: functional, organism-based
[13] = Elimination half life in Paua New Guinean children with uncomplicated malaria at 20 mg/kg daily for 3 days; format: ADME, organism-based; parameters: dose 20 mg/kg; conditions: human, in vivo, read-out: beta t1/2 (converted)
Outline: (§2)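 Children aged 5–10 y with uncomplicated malaria were given oral DHA-PQ at PQ phosphate 20 mg/kg (11.5 mg base/kg) daily at 0, 24 and 48 h, swallowed with water, without fasting. Sampling was serial to day 42. Heparin plasma was stored at −80°C, extracted with hexane-isoamyl alcohol, and assayed by HPLC with UV detection at 340 nm. Parameters came from a two-compartment model with 1/y2 weighting.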

Homo sapiens [14] = assay: Tlag in Paua New Guinean children with uncomplicated malaria at 20 mg/kg daily for 3 days; format: ADME, organism-based; parameters: dose 20 mg/kg; conditions: in vivo, 72 h; outline: as §2
[15] = Volume of distribution at steady state with respect to bioavailability in Paua New Guinean children with uncomplicated malaria at 20 mg/kg daily for 3 days; format: ADME, organism-based; conditions: human, in vivo, read-out: Vc/F; outline: as §2
[16] = Apparent clearance with respect to bioavailability in Paua New Guinean children with uncomplicated malaria at 20 mg/kg daily for 3 days; format: ADME, organism-based; conditions: human, in vivo; outline: as §2
[17] = AUC (0 to 42 days) in Paua New Guinean children with uncomplicated malaria at 20 mg/kg daily for 3 days; format: ADME, organism-based; parameters: time < 1008 hr, dose 20 mg/kg; conditions: human, plasma; outline: as §2
[18] = AUC (0 to infinity) in Paua New Guinean children with uncomplicated malaria at 20 mg/kg daily for 3 days; format: ADME, organism-based; parameters: time infinity, dose 20 mg/kg; conditions: human, plasma; outline: as §2
[19] = Elimination half life in Cambodian children with malaria; format: ADME, organism-based; conditions: human, in vivo; read-out: beta t1/2 (converted)
[20] = Volume of distribution at steady state with respect to bioavailability in Cambodian children with malaria; format: ADME, organism-based; conditions: human, in vivo; read-out: Vc/F
Homo sapiens [21] = organism: Homo sapiens; assay: Volume of distribution at steady state with respect to bioavailability in human after fat meal using non-compartmental analysis; format: ADME, organism-based; conditions: in vivo
[22] = Apparent clearance with respect to bioavailability in human after fasting using non-compartmental analysis; format: ADME, organism-based; conditions: in vivo
[23] = Apparent clearance with respect to bioavailability in human after fat meal using non-compartmental analysis; format: ADME, organism-based; conditions: in vivo
[24] = Apparent clearance with respect to bioavailability in Vietnamese human; format: ADME, organism-based; conditions: in vivo
[25] = Volume of distribution at steady state with respect to bioavailability in Vietnamese human; format: ADME, organism-based; conditions: in vivo, read-out: Vc/F

CCN(CC)CCCC(C)Nc1ccnc2cc(Cl)ccc12 (configuration not stated) [CHLOROQUINE]
half-life [1]: 9.71 days
Tlag (Homo sapiens [2]): 0.55 h
Vd/F [3]: 154 L/kg
AUC at 1008 h [4]: 117 µM·h
AUC (Homo sapiens [5]): 122.5 µM·h
CL/F [6]: 2.17 mL/min/kg
CL/F [7]: 2.17 mL/min/kg

CCNCCCC(C)Nc1ccnc2cc(Cl)ccc12 (configuration not stated) [DESETHYLCHLOROQUINE]
half-life [8]: 12.1 days
AUC(0-t) at 1008 h [9]: 83.6 µM·h
AUC(0-inf) [10]: 98.5 µM·h
IC50 (Plasmodium falciparum [11]): 0.0178 µM
IC50 (Plasmodium falciparum [12]): 0.0374 µM

Clc1ccc2c(N3CCN(CCCN4CCN(c5ccnc6cc(Cl)ccc56)CC4)CC3)ccnc2c1 [PIPERAQUINE]
half-life [13]: 17.2 days
Tlag (Homo sapiens [14]): 0.89 h
Vd/F [15]: 431 L/kg
CL/F [16]: 14.2 mL/min/kg
AUC at 1008 h [17]: 76.4 µM·h
AUC(0-inf) [18]: 87.4 µM·h
half-life [19]: 13.5 days
Vd/F [20]: 614 L/kg
Vc/F (Homo sapiens [21]): 365 L/kg
CL/F [22]: 19 mL/min/kg
CL/F [23]: 10 mL/min/kg
CL/F [24]: 16.2 mL/min/kg
Vd/F [25]: 103 L/kg
IC50 (Plasmodium falciparum [11]): 0.0355 µM
IC50 (Plasmodium falciparum [12]): 0.0407 µM
